According to ChEMBL document CHEMBL1157072 (Bioorg Med Chem, 2010):
In brackets after ≈: the same amount, converted by molar mass.

How the values were obtained:
Staphylococcus aureus [1] = assay: Antibacterial activity against Staphylococcus aureus NCTC 8325 after 16 to 20 hrs by broth microdilution method; format: functional
Outline: (§1)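 Broth microdilution in cation-adjusted Mueller Hinton broth. Compounds were serially diluted twofold in DMSO at 50-fold final strength (2% DMSO final). The inoculum was 1 × 10^4 cells per well. Plates were incubated at 37 °C for 16–20 h, and growth was read as absorbance at 600 nm.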

Staphylococcus aureus [2] = assay: microbe, parasite or virus in culture; settings: isolate d20A1
[3] = Selectivity ratio of MIC for MBX-1090-resistant Staphylococcus aureus isolate d20A1 to MIC for Staphylococcus aureus NCTC 8325; format: functional
Outline: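 Ratio of resistant-mutant MIC to NCTC 8325 MIC. Both MICs came from broth microdilution in cation-adjusted MHB with 2% DMSO final and 1 × 10^4 cells per well, incubated at 37 °C for 16–20 h and read at 600 nm.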

[4] = Dissociation constant, pKa of the compound; format: physicochemical
Staphylococcus aureus [5] = assay: Antibacterial activity against Staphylococcus aureus NCTC 8325 after 16 to 20 hrs by broth microdilution method in presence of efflux pump inhibitor reserpine; format: functional
Outline: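 Broth microdilution in cation-adjusted MHB with reserpine at 20 µg/ml final in the medium as efflux inhibitor. Twofold DMSO dilutions were made (2% DMSO final) with 1 × 10^4 cells per well. Incubation was 37 °C for 16–20 h, with growth read at 600 nm.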

Staphylococcus aureus [6] = assay: Antibacterial activity against Staphylococcus aureus NCTC 8325 harboring genetic deletion of mepR gene after 16 to 20 hrs by broth microdilution method; format: functional; outline: as §1
Staphylococcus aureus [7] = assay: Antibacterial activity against Staphylococcus aureus NCTC 8325 harboring genetic deletion of mepRA gene after 16 to 20 hrs by broth microdilution method; format: functional; outline: as §1
Staphylococcus aureus [8] = assay: Antibacterial activity against Staphylococcus aureus NCTC 8325 carrying expression vector pG154 after 16 to 20 hrs by broth microdilution method; format: functional; outline: as §1
Staphylococcus aureus [9] = assay: Antibacterial activity against Staphylococcus aureus NCTC 8325 carrying expression vector pG154 after 16 to 20 hrs by broth microdilution method in presence of anhydrous tetracycline; format: functional
Outline: (§2)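 Broth microdilution in cation-adjusted MHB containing anhydrous tetracycline at 100 ng/ml final to induce the pG154 expression vector. Twofold DMSO compound dilutions were used (2% DMSO final) with 1 × 10^4 cells per well. Incubation was 37 °C for 16–20 h, and absorbance was read at 600 nm.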

Staphylococcus aureus [10] = assay: Antibacterial activity against Staphylococcus aureus NCTC 8325 carrying expression vector pG154 with mepA gene after 16 to 20 hrs by broth microdilution method; format: functional; outline: as §1
Staphylococcus aureus [11] = assay: Antibacterial activity against Staphylococcus aureus NCTC 8325 carrying expression vector pG154 with mepA gene after 16 to 20 hrs by broth microdilution method in presence of anhydrous tetracycline; format: functional; outline: as §2
Staphylococcus aureus [12] = assay: Antibacterial activity against Staphylococcus aureus NCTC 8325 harboring genetic deletion of mepRA gene and carrying expression vector pG154 after 16 to 20 hrs by broth microdilution method; format: functional; outline: as §1
Staphylococcus aureus [13] = assay: Antibacterial activity against Staphylococcus aureus NCTC 8325 harboring genetic deletion of mepRA gene and carrying expression vector pG154 after 16 to 20 hrs by broth microdilution method in presence of anhydrous tetracycline; format: functional; outline: as §2
Staphylococcus aureus [14] = assay: Antibacterial activity against Staphylococcus aureus NCTC 8325 harboring genetic deletion of mepRA gene and carrying expression vector pG154 with mepA gene after 16 to 20 hrs by broth microdilution method; format: functional; outline: as §1
Staphylococcus aureus [15] = assay: Antibacterial activity against Staphylococcus aureus NCTC 8325 harboring genetic deletion of mepRA gene and carrying expression vector pG154 with mepA gene after 16 to 20 hrs by broth microdilution method in presence of anhydrous tetracycline; format: functional; outline: as §2
Staphylococcus aureus [16] = assay: Upregulation of mepA gene expression in MBX-1090-resistant Staphylococcus aureus isolate d20A1 at 0.4 ug/ml by RT-PCR analysis relative to wild type; format: functional
Staphylococcus aureus [17] = assay: Upregulation of mepB gene expression in MBX-1090-resistant Staphylococcus aureus isolate d20A1 at 0.4 ug/ml by RT-PCR analysis relative to wild type; format: functional
Staphylococcus aureus [18] = assay: Upregulation of conventional hypothetical protein mRNA expression in MBX-1090-resistant Staphylococcus aureus isolate d20A1 at 0.4 ug/ml by RT-PCR analysis relative to wild type; format: functional
Staphylococcus aureus [19] = assay: Downregulation of protein A gene expression in MBX-1090-resistant Staphylococcus aureus isolate d20A1 at 0.4 ug/ml by RT-PCR analysis relative to wild type; format: functional
Staphylococcus aureus [20] = assay: Modulation of ribH gene expression in MBX-1090-resistant Staphylococcus aureus isolate d20A1 at 0.4 ug/ml by RT-PCR analysis relative to wild type; format: functional
Staphylococcus aureus [21] = assay: Modulation of ribA gene expression in MBX-1090-resistant Staphylococcus aureus isolate d20A1 at 0.4 ug/ml by RT-PCR analysis relative to wild type; format: functional
Staphylococcus aureus [22] = assay: Modulation of ribE gene expression in MBX-1090-resistant Staphylococcus aureus isolate d20A1 at 0.4 ug/ml by RT-PCR analysis relative to wild type; format: functional
Staphylococcus aureus [23] = assay: Modulation of ribD gene expression in MBX-1090-resistant Staphylococcus aureus isolate d20A1 at 0.4 ug/ml by RT-PCR analysis relative to wild type; format: functional

SMILES: CN(C)[C@@H]1C(O)=C(C(N)=O)C(=O)[C@@]2(O)C(O)=C3C(=O)c4c(O)cccc4[C@@](C)(O)[C@H]3C[C@@H]12 [TETRACYCLINE]
- MIC (Staphylococcus aureus [1]): 0.5 µg/mL (≈ 1.13 µM)
- MIC (Staphylococcus aureus [2]): 0.5 µg/mL (≈ 1.13 µM)

SMILES: CN[C@@H]1[C@H](O[C@H]2[C@H](O[C@H]3[C@H](O)[C@@H](O)[C@H](N=C(N)N)[C@@H](O)[C@@H]3N=C(N)N)O[C@@H](C)[C@]2(O)C=O)O[C@@H](CO)[C@H](O)[C@H]1O [STREPTOMYCIN]
- MIC (Staphylococcus aureus [1]): 32 µg/mL (≈ 55 µM)
- Selectivity ratio [3]: 4
- MIC (Staphylococcus aureus [2]): 128 µg/mL (≈ 220 µM)

SMILES: c1cc2cc(-c3ccc(-c4cc5ccc(C6=NCCN6)cc5[nH]4)cc3)[nH]c2cc1C1=NCCN1
- pKa [4]: 9.6
- MIC (Staphylococcus aureus [1]): 0.25 µg/mL (≈ 0.562 µM)
- MIC (Staphylococcus aureus [5]): 0.125 µg/mL
- MIC (Staphylococcus aureus [6]): 0.25 µg/mL (≈ 0.562 µM)
- MIC (Staphylococcus aureus [7]): 0.5 µg/mL (≈ 1.12 µM)
- MIC (Staphylococcus aureus [8]): 0.5 µg/mL (≈ 1.12 µM)
- MIC (Staphylococcus aureus [9]): 1 µg/mL
- MIC (Staphylococcus aureus [10]): 0.5 µg/mL (≈ 1.12 µM)
- MIC (Staphylococcus aureus [11]): 0.25 µg/mL
- MIC (Staphylococcus aureus [12]): 0.5 µg/mL (≈ 1.12 µM)
- MIC (Staphylococcus aureus [13]): 0.5 µg/mL
- MIC (Staphylococcus aureus [14]): 0.25 µg/mL (≈ 0.562 µM)
- MIC (Staphylococcus aureus [15]): 8 µg/mL
- fold change (FC) (Staphylococcus aureus [16]): 8.7
- fold change (FC) (Staphylococcus aureus [17]): 4.2
- fold change (FC) (Staphylococcus aureus [18]): 6.8
- fold change (FC) (Staphylococcus aureus [19]): 3.1
- fold change (FC) (Staphylococcus aureus [20]): 2.1
- fold change (FC) (Staphylococcus aureus [21]): 1.2
- fold change (FC) (Staphylococcus aureus [22]): 1.2
- fold change (FC) (Staphylococcus aureus [23]): 1.3
- MIC (Staphylococcus aureus [2]): 0.5 µg/mL (≈ 1.12 µM)

SMILES: CC[C@H]1OC(=O)[C@H](C)[C@@H](O[C@H]2C[C@@](C)(OC)[C@@H](O)[C@H](C)O2)[C@H](C)[C@@H](O[C@@H]2O[C@H](C)C[C@H](N(C)C)[C@H]2O)[C@](C)(O)C[C@@H](C)C(=O)[C@H](C)[C@@H](O)[C@]1(C)O [ERYTHROMYCIN]
- MIC (Staphylococcus aureus [1]): 1 µg/mL (≈ 1.36 µM)
- MIC (Staphylococcus aureus [2]): 0.5 µg/mL (≈ 0.681 µM)

SMILES: CO[C@H]1/C=C/O[C@@]2(C)Oc3c(C)c(O)c4c(O)c(c(/C=N/N5CCN(C)CC5)c(O)c4c3C2=O)NC(=O)/C(C)=C\C=C\[C@H](C)[C@H](O)[C@@H](C)[C@@H](O)[C@@H](C)[C@H](OC(C)=O)[C@@H]1C [RIFAMPIN]
- MIC (Staphylococcus aureus [1]): 0.0122 µg/mL (≈ 0.0148 µM)
- MIC (Staphylococcus aureus [2]): 0.0122 µg/mL (≈ 0.0148 µM)

SMILES: CCn1cc(C(=O)O)c(=O)c2ccc(C)nc21 [NALIDIXIC ACID]
- MIC (Staphylococcus aureus [1]): 100 µg/mL (≈ 431 µM)
- MIC (Staphylococcus aureus [2]): 50 µg/mL (≈ 215 µM)

SMILES: O=C(N[C@H](CO)[C@H](O)c1ccc([N+](=O)[O-])cc1)C(Cl)Cl [CHLORAMPHENICOL]
- MIC (Staphylococcus aureus [1]): 8 µg/mL (≈ 24.8 µM)
- MIC (Staphylococcus aureus [2]): 8 µg/mL (≈ 24.8 µM)

SMILES: CN[C@@H]1[C@H](O)[C@H](NC)[C@H]2O[C@@]3(O)C(=O)C[C@@H](C)O[C@H]3O[C@@H]2[C@H]1O [SPECTINOMYCIN]
- MIC (Staphylococcus aureus [1]): 128 µg/mL (≈ 385 µM)
- MIC (Staphylococcus aureus [2]): 128 µg/mL (≈ 385 µM)

SMILES: COc1cc(Cc2cnc(N)nc2N)cc(OC)c1OC [TRIMETHOPRIM]
- MIC (Staphylococcus aureus [1]): 3.12 µg/mL (≈ 10.8 µM)
- MIC (Staphylococcus aureus [2]): 3.12 µg/mL (≈ 10.8 µM)

SMILES: Cc1onc(-c2ccccc2)c1C(=O)N[C@@H]1C(=O)N2[C@@H]1SC(C)(C)[C@@H]2C(=O)O [OXACILLIN]
- MIC (Staphylococcus aureus [1]): 0.125 µg/mL (≈ 0.311 µM)
- MIC (Staphylococcus aureus [2]): 0.125 µg/mL (≈ 0.311 µM)

SMILES: NC[C@H]1O[C@H](O[C@H]2[C@H](O)[C@@H](O[C@H]3O[C@H](CO)[C@@H](O)[C@H](N)[C@H]3O)[C@H](N)C[C@@H]2N)[C@H](O)[C@@H](O)[C@@H]1O [KANAMYCIN]
- MIC (Staphylococcus aureus [1]): 2 µg/mL (≈ 4.13 µM)
- Selectivity ratio [3]: 4
- MIC (Staphylococcus aureus [2]): 8 µg/mL (≈ 16.5 µM)

SMILES: c1cc2cc(-c3ccc4cc(-c5ccc6oc(C7=NCCN7)cc6c5)[nH]c4c3)[nH]c2cc1C1=NCCN1
- MIC (Staphylococcus aureus [1]): 0.5 µg/mL (≈ 1.03 µM)
- MIC (Staphylococcus aureus [5]): 0.25 µg/mL
- MIC (Staphylococcus aureus [6]): 0.5 µg/mL (≈ 1.03 µM)
- MIC (Staphylococcus aureus [7]): 1 µg/mL (≈ 2.06 µM)
- MIC (Staphylococcus aureus [8]): 1 µg/mL (≈ 2.06 µM)
- MIC (Staphylococcus aureus [9]): 1 µg/mL
- MIC (Staphylococcus aureus [10]): 1 µg/mL (≈ 2.06 µM)
- MIC (Staphylococcus aureus [11]): 0.25 µg/mL
- MIC (Staphylococcus aureus [12]): 1 µg/mL (≈ 2.06 µM)
- MIC (Staphylococcus aureus [13]): 0.5 µg/mL
- MIC (Staphylococcus aureus [14]): 0.5 µg/mL (≈ 1.03 µM)
- MIC (Staphylococcus aureus [15]): 0.5 µg/mL
- MIC (Staphylococcus aureus [2]): 1 µg/mL (≈ 2.06 µM)
